The record followed here is ChEMBL document CHEMBL2331541, “Small molecule antivirulents targeting the iron-regulated heme oxygenase (HemO) of P. aeruginosa” (J Med Chem, 2013).

Test [1] deals with Pseudomonas aeruginosa. Kind of test: Antimicrobial activity against Pseudomonas aeruginosa PAO1. The test is classed as functional. The procedure, abridged:
(§1)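 Strains grown from single colony 8 h at 37 °C in LB, diluted to OD600 0.05, incubated in LB alone or with 250−1500 μM compound. OD600 read at 6, 12 and 24 h, blank with matching inhibitor concentration subtracted. MIC50 averaged from three separate experiments.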

Test [2] is described as follows: Binding affinity to Pseudomonas aeruginosa apo Heme oxygenase expressed in Escherichia coli BL21(DE3) assessed as decrease in tryptophan fluorescence. The procedure, abridged:
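Apo-HemO held at 1 μM in 20 mM Tris-HCl (pH 7.5), titrated with inhibitor 0.05−500 μM. Excitation 295 nm, emission scanned 300−500 nm; fluorescence decrease at 330 nm used in 1/ΔA vs 1/[I] reciprocal plot, slope giving KD. Mean of three separate experiments.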

The subject of test [3] is Pseudomonas aeruginosa. Nature of the test: Antimicrobial activity against Pseudomonas aeruginosa PAO1 infected in Caenorhabditis elegans glp-4(bn2) assessed as increase in host lifespan at 250 ug/ml. The class given is functional, organism-based. Put shortly:
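Synchronized glp-4(bn2) young adults (30) exposed 12 h to P. aeruginosa PAO1 lawn on PGS agar (peptone, NaCl, glucose, 0.15 M sorbitol), washed in M9, reseeded on E. coli OP50 PGS-agar plates containing inhibitor. Viability scored daily; death taken as no response to touch. Average of three experiments.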

Test [4] deals with Pseudomonas aeruginosa. Nature of the test: Binding affinity to Pseudomonas aeruginosa apo Heme oxygenase expressed in Escherichia coli BL21(DE3) assessed as shift in specific resonance at 4.2 mM after 2 hrs by chemical shift NMR analysis. The procedure, abridged: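 15N-labeled apo-HemO at 1.2 mM (50 mM phosphate, 100 mM KCl, 95% H2O/5% D2O) with inhibitor at 0, 0.7, 1.05, 2.1 or 4.2 mM; inhibitor dissolved into protein 2 h at room temperature, centrifuged. 1H−15N TROSY-HSQC at 25 °C; combined shift Δppm = sqrt(ΔδHN² + (0.2·ΔδN)²).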

In test [5] the test system is Pseudomonas aeruginosa. Kind of test: Binding affinity to Pseudomonas aeruginosa apo Heme oxygenase expressed in Escherichia coli BL21(DE3) after 4 hrs by STD-NMR analysis. The procedure, abridged: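 STD-NMR at 25 °C, 500 MHz: inhibitor-saturated solution (50 mM sodium phosphate, 100 mM NaCl, D2O, pH 7.4, stood about 4 h, centrifuged) mixed with 3−4 μM HemO; inhibitor about 5 mM by TSP reference. Selective saturation 2 s via 50 ms Gaussian pulses; repeated with 10 s interscan delay. Strongest-saturated proton set to 100%.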

Test [6] concerns Pseudomonas aeruginosa. Kind of test: Antimicrobial activity against Pseudomonas aeruginosa PAO1 infected in Caenorhabditis elegans glp-4(bn2) assessed as reduction in CFU at 250 ug/ml by serial dilution method. The test is classed as functional, organism-based. The procedure, abridged:
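Infected worms (PAO1, 12 h on PGS agar) moved to E. coli OP50 plates with inhibitor; at 24, 48, 72 and 96 h, 10 live worms washed three times in M9 with 1 mM sodium azide, disrupted with 1.0 mm silicon carbide beads by vortexing 1 min, debris pelleted, lysate serially diluted and plated on PIA for cfu. Uninfected and untreated infected worms as controls.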

In test [7] the test system is Pseudomonas aeruginosa. Nature of the test: Antimicrobial activity against Pseudomonas aeruginosa FRD1. The test is classed as functional. The procedure, abridged: as §1
Test [8] concerns Pseudomonas aeruginosa. Kind of test: Antimicrobial activity against Pseudomonas aeruginosa WR5. The class given is functional. The procedure, abridged: as §1

Converted amounts (≈) assume the structure as drawn. The source made the active and inactive calls. No cut-off for these calls is given here.

The term MIC50 denotes the lowest concentration that inhibits either 50% of growth or 50% of the strains tested, depending on the study. As usually defined, the Kd is the concentration at which binding is half-saturated. Consider `CN(C)c1ccc(/C=N/NC(=N)N)cc1`, for which the MIC50 in the test on Pseudomonas aeruginosa [1] came to 250 µg/mL (≈ 1220 µM); in the test with Pseudomonas aeruginosa [7], 190 µg/mL (≈ 926 µM); in the test with Pseudomonas aeruginosa [8], 210 µg/mL (≈ 1020 µM). For the same compound, in test [2], the Kd turned out to be 31.2 µM. In addition, the outcome in the test with Pseudomonas aeruginosa [3], with Pseudomonas aeruginosa [4], in the test with Pseudomonas aeruginosa [5] and in the test on Pseudomonas aeruginosa [6] was Active.
Consider `O=C(O)/C=C/C(=O)Nc1ccc(Oc2ccccc2)cc1`, for which the results for the MIC50 against Pseudomonas aeruginosa [1], in the test with Pseudomonas aeruginosa [7] and in the test on Pseudomonas aeruginosa [8] were 1000 µg/mL (≈ 3530 µM), 750 µg/mL (≈ 2650 µM) and 800 µg/mL (≈ 2820 µM), respectively. Besides, the Kd in test [2] turned out to be 29.3 µM.
With `O=C(O)/C=C/C(=O)Nc1ccc(Nc2ccccc2)cc1`, the values for the MIC50 against Pseudomonas aeruginosa [1], in the test on Pseudomonas aeruginosa [7] and against Pseudomonas aeruginosa [8] were 1200 µg/mL (≈ 4250 µM), 950 µg/mL (≈ 3370 µM) and 1100 µg/mL (≈ 3900 µM), respectively. Besides, the Kd in test [2] was determined as 18.4 µM. For the same compound, the outcome with Pseudomonas aeruginosa [3], in the test with Pseudomonas aeruginosa [4] and in the test with Pseudomonas aeruginosa [5] was Active.
